Experimental data as given in publication PMC6465157 (Chemical research in toxicology, 2019).
Where two headings read alike, the source gives them in different places.

Legend:
[1] = assay type: in vivo, mice
Method in brief: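 Blood extracts were dried under nitrogen. Headspace was sampled by SPME with a 100 µm PDMS fiber for 60 min at 60 °C, then desorbed in the injector for 5 min. Atropisomers were separated by GC-µECD with injector and detector at 250 °C and helium at 3.0 mL/min. The parent was measured on Chirasil-Dex at all time points from 1 to 48 h. Hydroxylated metabolites were measured at 5 h only, on Chirasil-Dex or CycloSil-B columns. Enantiomeric fractions were reported, n = 3–6.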

[2] = assay type: in vivo, mice; remark: listed apart in the source
Method in brief: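 Whole blood was taken 1 to 48 h after a single oral gavage (6.63 mg/kg in corn oil). Hydroxylated metabolites were methylated, and all analytes were run by GC with 63Ni-µECD on an SPB-1 column (60 m × 250 µm × 0.25 µm). The oven ran from 100 °C to 280 °C; injector was 280 °C, detector 300 °C, helium 1.0 mL/min. A PCB congener internal standard served as volume corrector.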

[3] = prior study, 30 mg/kg body weight, cited from earlier work
mice = assay: Daily animal welfare-assessments of exposed mice; assay type: in vivo; conditions: 6.63 mg/kg body weight in corn oil by oral gavage, up to 48 h
Method in brief: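 Male and female mice (8 weeks ± 2 days) with liver-specific cpr deletion and congenic wild-type mice were housed at 22 ± 2 °C on a 12 h light-dark cycle with diet and water ad libitum. They were randomised to a single gavage of test compound (6.63 mg/kg; 18.4 µmol/kg) in corn oil (10 mL/kg) or to corn oil alone. Lab personnel assessed welfare daily.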

[4] = 5 h time point, all four exposure groups (M-KO, M-WT, F-KO, F-WT)
[5] = 5 h time point, all exposure groups

Which “Atropisomeric enrichment in whole blood” value ([1]; all samples, 1 to 48 h, male and female KO and WT mice) does the source give for Clc1ccc(Cl)c(-c2c(Cl)ccc(Cl)c2Cl)c1Cl [E2-(+)-PCB 136] here?
Its value is “enriched”.

With Oc1cc(Cl)c(Cl)c(-c2c(Cl)ccc(Cl)c2Cl)c1Cl [5–136, 2,2′,3,3′,6,6′-hexachlorobiphenyl-5-ol] as the compound, how does the “Detection in whole blood” value [2, 4] read?
The value was “detected”.

What does the source list for Clc1ccc(Cl)c(-c2c(Cl)ccc(Cl)c2Cl)c1Cl [PCB 136, 2,2’,3,3’,6,6’-hexachlorobiphenyl]?
Enantiomeric fraction (EF) of PCB 136 ([3]; F-WT mice): 0.63 ± 0.06; Enantiomeric fraction (EF) of PCB 136 ([3]; M-WT mice (so in the source)): 0.66 ± 0.03; Detection in whole blood ([2]; all time points investigated (1 to 48 h), oral racemic PCB 136 6.63 mg/kg): detected; Adverse outcomes in daily animal welfare-assessments (mice): no adverse outcomes were observed

Which “Atropisomeric enrichment in whole blood” value [1, 5] does the source give for Oc1cc(Cl)c(Cl)c(-c2c(Cl)ccc(Cl)c2Cl)c1Cl [E1-5–136] here?
Its value is “enriched”.

With Oc1cc(Cl)c(-c2c(Cl)ccc(Cl)c2Cl)c(Cl)c1Cl [E2-4–136] as the compound, how does the “Atropisomeric enrichment in whole blood” value [1, 5] read?
Its value is “enriched”.

With Oc1cc(Cl)c(-c2c(Cl)ccc(Cl)c2Cl)c(Cl)c1Cl [4–136, 2,2′,3,3′,6,6′-hexachlorobiphenyl-4-ol] as the compound, how does the “Detection in whole blood” value [2, 4] read?
Its value is “detected”.

Which “Detection in whole blood” value [2, 4] does the source give for Oc1c(O)c(Cl)c(-c2c(Cl)ccc(Cl)c2Cl)c(Cl)c1Cl [4,5–136, 4,5-dihydroxy-2,2′,3,3′,6,6′-hexachlorobiphenyl] here?
Its value is “detected”.

Which “Detection in whole blood” value [2, 4] does the source give for Oc1c(Cl)cc(Cl)c(-c2c(Cl)ccc(Cl)c2Cl)c1Cl [3–150, 2,2′,3′,4,6,6′-Hexachlorobiphenyl-3-ol] here?
The value was “detected”.
